In brackets after ≈: the same amount, converted by molar mass.
Key:
[1] = system: Salmonella enterica subsp. enterica; assay: Antibacterial activity against Salmonella typhi after 24 hrs by well diffusion assay; format: functional, Salmonella enterica subsp. enterica serovar Typhi; conditions: for Activity: Salmonella enterica subsp. enterica serovar Typhi
Method in brief: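 S. typhi kept on nutrient agar (beef extract, yeast extract, peptone, NaCl, agar; pH 7.2) at 28 ± 2 °C. Agar well diffusion with DMSO as control and tetracycline as reference. MIC taken as the lowest concentration giving prominent inhibition of bacterial growth after 24 h at 37 °C.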

Proteus mirabilis = assay: Antibacterial activity against Proteus mirabilis after 24 hrs by well diffusion assay; format: functional
Method in brief: (§1)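 Bacteria kept on nutrient agar (beef extract, yeast extract, peptone, NaCl; pH 7.2) at room temperature (28 ± 2 °C). Compounds tested by well diffusion against DMSO control, tetracycline reference. MIC taken as lowest concentration giving prominent inhibition of bacterial growth after 24 h at 37 °C.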

Rhizoctonia solani = assay: Antifungal activity against Rhizoctonia solani after 3 days by well diffusion assay; format: functional; conditions: for MIC: 72 h
Method in brief: (§2)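 Fungi maintained on potato dextrose agar (potato 200 g/l, dextrose 20 g/l; pH 6.5) at room temperature (28 ± 2 °C). Well diffusion assay against DMSO control; MIC read as lowest concentration causing prominent inhibition of fungal growth after 3 days incubation at 37 °C.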

Alternaria alternata = assay: Antifungal activity against Alternaria alternata after 3 days by well diffusion assay; format: functional; conditions: for MIC: 72 h; method in brief: as §2
Staphylococcus aureus = assay: Antibacterial activity against Staphylococcus aureus after 24 hrs by well diffusion assay; format: functional; method in brief: as §1
Proteus vulgaris = assay: Antibacterial activity against Proteus vulgaris after 24 hrs by well diffusion assay; format: functional; method in brief: as §1
Curvularia lunata = assay: Antifungal activity against Curvularia lunata after 3 days by well diffusion assay; format: functional; conditions: for MIC: 72 h; method in brief: as §2
Macrophomina phaseolina = assay: Antifungal activity against Macrophomina phaseolina after 3 days by well diffusion assay; format: functional; conditions: for MIC: 72 h; method in brief: as §2

Structure (SMILES)	MIC [1]	Activity [1]	Activity (Proteus mirabilis)	MIC (Proteus mirabilis)	Activity (Rhizoctonia solani)	MIC (Rhizoctonia solani)	Activity (Alternaria alternata)	MIC (Alternaria alternata)	Activity (Staphylococcus aureus)	MIC (Staphylococcus aureus)	Activity (Proteus vulgaris)	MIC (Proteus vulgaris)	Activity (Curvularia lunata)	MIC (Curvularia lunata)	Activity (Macrophomina phaseolina)	MIC (Macrophomina phaseolina)
CCn1c2ccc3cc2c2cc(ccc21)CSc1ccccc1NC(=O)COc1ccc2ccccc2c1-c1c(ccc2ccccc12)OCC(=O)Nc1ccccc1SC3	10 µg/mL (≈ 12 µM)	Dose-dependent effect	Dose-dependent effect	5 µg/mL (≈ 5.98 µM)	Dose-dependent effect	20 µg/mL (≈ 23.9 µM)	Dose-dependent effect	10 µg/mL (≈ 12 µM)	Dose-dependent effect	10 µg/mL (≈ 12 µM)	Dose-dependent effect	5 µg/mL (≈ 5.98 µM)	Dose-dependent effect	10 µg/mL (≈ 12 µM)	Dose-dependent effect	15 µg/mL (≈ 17.9 µM)
COC(=O)Nc1nc2ccccc2[nH]1 [CARBENDAZIM]						25 µg/mL (≈ 131 µM)		12 µg/mL (≈ 62.8 µM)						15 µg/mL (≈ 78.5 µM)		18 µg/mL (≈ 94.1 µM)
CCn1c2ccc3cc2c2cc(ccc21)CSc1ccccc1NC(=O)c1ccccc1-c1ccccc1C(=O)Nc1ccccc1SC3	60 µg/mL (≈ 88.8 µM)	Dose-dependent effect	Dose-dependent effect	40 µg/mL (≈ 59.2 µM)	Dose-dependent effect	20 µg/mL (≈ 29.6 µM)	Dose-dependent effect	25 µg/mL (≈ 37 µM)	Dose-dependent effect	70 µg/mL (≈ 104 µM)	Dose-dependent effect	40 µg/mL (≈ 59.2 µM)	Dose-dependent effect	20 µg/mL (≈ 29.6 µM)	Dose-dependent effect	15 µg/mL (≈ 22.2 µM)
CN(C)[C@@H]1C(O)=C(C(N)=O)C(=O)[C@@]2(O)C(O)=C3C(=O)c4c(O)cccc4[C@@](C)(O)[C@H]3C[C@@H]12 [TETRACYCLINE]	15 µg/mL (≈ 33.8 µM)			20 µg/mL (≈ 45 µM)						20 µg/mL (≈ 45 µM)		35 µg/mL (≈ 78.8 µM)				
CCn1c2ccc3cc2c2cc(ccc21)CSc1ccccc1NC(=O)c1ccc(cc1)OCc1ccccc1COc1ccc(cc1)C(=O)Nc1ccccc1SC3	20 µg/mL (≈ 24.6 µM)	Dose-dependent effect	Dose-dependent effect	10 µg/mL (≈ 12.3 µM)	Dose-dependent effect	40 µg/mL (≈ 49.3 µM)	Dose-dependent effect	15 µg/mL (≈ 18.5 µM)	Dose-dependent effect	30 µg/mL (≈ 36.9 µM)	Dose-dependent effect	40 µg/mL (≈ 49.3 µM)	Dose-dependent effect	20 µg/mL (≈ 24.6 µM)	Dose-dependent effect	50 µg/mL (≈ 61.6 µM)
CCn1c2ccc3cc2c2cc(ccc21)CSc1ccccc1NC(=O)c1cccc(n1)C(=O)Nc1ccccc1SC3	30 µg/mL (≈ 49.9 µM)	Dose-dependent effect	Dose-dependent effect	5 µg/mL (≈ 8.32 µM)	Dose-dependent effect	20 µg/mL (≈ 33.3 µM)	Dose-dependent effect	15 µg/mL (≈ 25 µM)	Dose-dependent effect	10 µg/mL (≈ 16.6 µM)	Dose-dependent effect	30 µg/mL (≈ 49.9 µM)	Dose-dependent effect	15 µg/mL (≈ 25 µM)	Dose-dependent effect	10 µg/mL (≈ 16.6 µM)
CCn1c2ccc3cc2c2cc(ccc21)CSc1ccccc1NC(=O)COc1cccc(c1)OCC(=O)Nc1ccccc1SC3	30 µg/mL (≈ 45.5 µM)	Dose-dependent effect	Dose-dependent effect	20 µg/mL (≈ 30.3 µM)	Dose-dependent effect	50 µg/mL (≈ 75.8 µM)	Dose-dependent effect	25 µg/mL (≈ 37.9 µM)	Dose-dependent effect	40 µg/mL (≈ 60.6 µM)	Dose-dependent effect	60 µg/mL (≈ 90.9 µM)	Dose-dependent effect	35 µg/mL (≈ 53 µM)	Dose-dependent effect	45 µg/mL (≈ 68.2 µM)
CCn1c2ccc3cc2c2cc(ccc21)CSc1ccccc1NC(=O)c1cccc(c1)C(=O)Nc1ccccc1SC3	50 µg/mL (≈ 83.4 µM)	Dose-dependent effect	Dose-dependent effect	50 µg/mL (≈ 83.4 µM)	Dose-dependent effect	30 µg/mL (≈ 50 µM)	Dose-dependent effect	15 µg/mL (≈ 25 µM)	Dose-dependent effect	20 µg/mL (≈ 33.3 µM)	Dose-dependent effect	60 µg/mL (≈ 100 µM)	Dose-dependent effect	20 µg/mL (≈ 33.3 µM)	Dose-dependent effect	30 µg/mL (≈ 50 µM)

— ChEMBL document CHEMBL1152480, “Synthesis of novel carbazole based macrocyclic amides as potential antimicrobial agents” (2009)
